Here are results for one compound from PMC3073091 (Chromatographia, 2011).

In general, clearance refers to a measure of how efficiently the substance is removed, as volume per time. Read a low clearance as a low capacity for elimination. The half-life is the time needed for the level to fall by half in the phase considered.

Series [1] in a line: pilot pharmacokinetic study in rats after intravenous administration. The class given is in vivo, rat. In a few lines: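 Male Wistar rats (13–15 weeks, 200–220 g) were fasted overnight with free water access. They received 3 mg kg−1 i.v. in 0.9% saline. Under thiopental (70 mg kg−1), blood was taken by decapitation at 5, 10, 30, 60, 120 and 240 min (n = 5 per time). Serum was stored at −30 °C, then 100 µL was extracted into ethyl acetate with internal standard for LC–MS–MS. Non-compartmental analysis used mean concentrations: t1/2 = 0.693/λz, Cl = dose/AUC0-inf, Vss = D·AUMC/AUC².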

Series [2] can be described thus: stability of DL76 in rat serum QC samples under storage and process conditions. The class given is in vitro ADME. The conditions noted are these: bench top, post preparative, freeze/thaw, long term.
Series [3] deals with human H3 receptor. The conditions noted are these: read-out: hKi; human H3 receptor stably expressed in CHO-K1 cells; preliminary pharmacological studies; cited from earlier work.
[4] abbreviates: male, Wistar, rat, serum, iv, 3 mg/kg.

SMILES strings stand for the structures.

In series [1] (setting [4]), `CC(C)(C)c1ccc(OCCCN2CCCCC2)cc1` [DL76, 1-[3-(4-tert-butylphenoxy)propyl]piperidine] gave a clearance of 217 mL/min/kg and a half-life of 1.41 h. Moreover, the “serum concentration of DL76 in a representative rat serum sample” value in series [1] (rat serum after i.v. 3 mg kg^−1, time not stated) is 67.82 ng/mL. Further, the “stability in rat serum (all storage and process tests)” value in series [2] is given as “good stability”. The Ki in series [3] is 22 ± 3 nM.
